This is an account of results in ChEMBL document CHEMBL4828745, “Discovery and Structure-Activity Relationships of Quinazolinone-2-carboxamide Derivatives as Novel Orally Efficacious Antimalarials” (J Med Chem, 2021).

The nature of series [1]: Cytotoxicity against human HEK293 cells assessed as cell viability incubated for 72 hrs by Alamar blue assay. It is filed as cell-based. In a few lines: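 HEK293 cells handled with the same incubation, compound addition and timing as the 72 h parasite assay. Alamar Blue, diluted in growth medium, was incubated 4 h at 37 °C/5% CO2, then 20 h at room temperature before plate read.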

Another series relates to Plasmodium falciparum. Description: Antiplasmodial activity against Plasmodium falciparum 3D7 infected in human erythrocyte assessed as intraerythrocytic growth inhibition incubated for 72 hrs by DAPI-staining based imaging analysis. The series is classed as functional, organism-based. As to conditions: 3D7, 72 h. The method, boiled down: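 P. falciparum 3D7 cultured in RPMI1640 with hypoxanthine, HEPES, 2.5 mg/mL AlbuMAX II and 5% human serum. Sorbitol-synchronized rings exposed 72 h at 37 °C under 5% CO2/5% O2, then DAPI-stained with saponin/Triton X-100 for 8 h in the dark. High-content imaging with spot detection. Duplicate points. Reference antimalarials run in each assay.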

Series [2] in a line: Intrinsic clearance in human liver microsomes at […] by LC-MS/MS analysis. It is filed as ADME, Microsome. In a few lines:
(§1)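 Liver microsomes (human, mouse or rat) at 0.4 mg/mL protein, 37 °C, with an NADPH-regenerating system. Compound at 0.25 or 0.5 μM. Acetonitrile/diazepam quench, LC-MS quantitation. CLint from the first-order degradation rate constant.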

The nature of series [3]: Intrinsic clearance in rat liver microsomes at […] by LC-MS/MS analysis. The series is classed as ADME, Microsome. In a few lines:
as §1

Series [4] is described as follows: Kinetic solubility of the compound in pH 6.5 phosphate buffer by nephelometry. The series is classed as physicochemical. As to conditions: read-out: Kinetic_solubility. In a few lines: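 DMSO stock spiked into pH 6.5 phosphate buffer (1% DMSO final). After 30 min, solubility range estimated by nephelometry.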

≈ marks a conversion by molar mass, not a printed value.

As for `CCc1cccc(CNC(=O)c2nc3ccc(Br)c(COCc4ccc(C(=O)O)cc4)c3c(=O)[nH]2)c1`, the cytotoxic concentration (CC50) at 72 h in series [1] was greater than 20 µM. The half-maximal inhibitory concentration (IC50) in the series with Plasmodium falciparum is greater than 20 µM.

In the case of `CCc1ccc(CNC(=O)c2nc3ccc(F)c(OCCc4ccc(C(=O)O)cc4)c3c(=O)[nH]2)cc1`, the CC50 at 72 h in series [1] was greater than 20 µM. In addition, in the series on Plasmodium falciparum, the IC50 was 1.16 µM.

In the case of `COc1cc(CNC(=O)c2nc3ccc(F)c(OCCc4ccc(C(=O)O)cc4)c3c(=O)[nH]2)ccc1F`, in series [1], the CC50 at 72 h is greater than 20 µM. Besides, the IC50 with Plasmodium falciparum was found to be 1.9 µM.

As for `CCc1cccc(CNC(=O)c2nc3ccc(F)c(OCCc4ccc(C(N)=O)cc4)c3c(=O)[nH]2)c1`, in series [1], the CC50 at 72 h is greater than 20 µM. Also, the IC50 in the series on Plasmodium falciparum was greater than 20 µM.

Take `CCc1cccc(CNC(=O)c2nc3ccc(Cl)c(COCc4ccc(C(=O)O)cc4)c3c(=O)[nH]2)c1`: the CC50 at 72 h in series [1] is greater than 20 µM. In addition, the half-inhibitory concentration (IC50) with Plasmodium falciparum was greater than 20 µM.

As to `COc1cccc(CNC(=O)c2nc3ccc(F)c(OCCc4ccc(N)cc4)c3c(=O)[nH]2)c1`, the CC50 at 72 h in series [1] was greater than 20 µM. Further, in the series with Plasmodium falciparum, the half-inhibitory concentration (IC50) is greater than 20 µM.

For the molecule `CCc1ccccc1CNC(=O)c1nc2ccc(F)c(OCCc3ccc(C(=O)O)cc3)c2c(=O)[nH]1`, in series [1], the CC50 at 72 h was greater than 20 µM. Besides, the IC50 in the series on Plasmodium falciparum is greater than 20 µM.

`CCc1cccc(CNC(=O)c2nc3cccc(COCc4cccc(C(=O)O)c4)c3c(=O)[nH]2)c1`: the CC50 at 72 h in series [1] was greater than 20 µM. Further, the IC50 in the series with Plasmodium falciparum came to 1.58 µM.

With `CCc1cccc(CNC(=O)c2nc3cccc(COCc4ccc(C(N)=O)cc4)c3c(=O)[nH]2)c1`, the cytotoxic concentration (CC50) at 72 h in series [1] is greater than 20 µM. In addition, the IC50 with Plasmodium falciparum was 0.31 µM. Besides, the CLH amounted to 83 uL/ml.millig in series [2] and 636 uL/ml.millig in series [3]. The solubility kinetic in series [4] is less than 3.1 µg/mL.

With `CCc1cccc(CNC(=O)c2nc3ccc(F)c(COCc4ccc(C(=O)O)cc4)c3c(=O)[nH]2)c1`, the CC50 at 72 h in series [1] is greater than 20 µM. Also, the concentration for half-maximal inhibition (IC50) with Plasmodium falciparum worked out at 4.46 µM.

`CCc1cccc(NC(=O)c2nc3ccc(F)c(OCCc4ccc(C(=O)O)cc4)c3c(=O)[nH]2)c1`: in series [1], the CC50 at 72 h was greater than 20 µM. Moreover, the 50% inhibitory concentration (IC50) with Plasmodium falciparum is 3.19 µM.

For `Cc1cc(CNC(=O)c2nc3ccc(F)c(OCCc4ccc(C(=O)O)cc4)c3c(=O)[nH]2)ccc1F`, the cytotoxic concentration (CC50) at 72 h in series [1] was greater than 20 µM. For the same molecule, the IC50 in the series on Plasmodium falciparum came out at 0.59 µM.

For the molecule `CCc1cccc(CNC(=O)c2nc3ccc(OC)c(COCc4ccc(C(=O)O)cc4)c3c(=O)[nH]2)c1`, in series [1], the CC50 at 72 h is greater than 20 µM. In the series with Plasmodium falciparum, the IC50 was greater than 20 µM.

On to `CCc1cccc(CNC(=O)c2nc3cccc(CSCc4ccc(C(=O)O)cc4)c3c(=O)[nH]2)c1`, for which, in series [1], the CC50 at 72 h is greater than 20 µM. In addition, the half-inhibitory concentration (IC50) in the series on Plasmodium falciparum was 5.54 µM.

Turning to `CCNC(=O)c1ccc(CCOc2c(F)ccc3nc(C(=O)NCc4cccc(CC)c4)[nH]c(=O)c23)cc1`, in series [1], the CC50 at 72 h is greater than 20 µM. The IC50 with Plasmodium falciparum is greater than 20 µM.

In the case of `CCc1cccc(CNC(=O)c2nc3cccc(COc4ccc(C(=O)O)cc4)c3c(=O)[nH]2)c1`, the CC50 at 72 h in series [1] is greater than 20 µM. For the same molecule, the half-maximal inhibitory concentration (IC50) in the series with Plasmodium falciparum was greater than 20 µM.

As for `CCc1cccc(CN(C)C(=O)c2nc3ccc(F)c(OCCc4ccc(C(=O)O)cc4)c3c(=O)[nH]2)c1`, in series [1], the CC50 at 72 h is greater than 20 µM. Besides, in the series with Plasmodium falciparum, the IC50 was greater than 20 µM.

On to `O=C(O)c1ccc(CCOc2c(F)ccc3nc(C(=O)NCc4cccc(OCC5CC5)c4)[nH]c(=O)c23)cc1`, for which, in series [1], the CC50 at 72 h was greater than 20 µM. In addition, the IC50 in the series on Plasmodium falciparum stood at 1.67 µM.

For the molecule `CCc1cccc(C(C)NC(=O)c2nc3ccc(F)c(OCCc4ccc(C(=O)O)cc4)c3c(=O)[nH]2)c1` (stereo not drawn), the CC50 at 72 h in series [1] is greater than 20 µM. The IC50 in the series on Plasmodium falciparum came out at 5.13 µM.

As for `CCc1cccc(CNC(=O)c2nc3ccc(F)c(COc4ccc(C(=O)O)cc4)c3c(=O)[nH]2)c1`, the CC50 at 72 h in series [1] was greater than 20 µM. Moreover, the 50% inhibitory concentration (IC50) in the series with Plasmodium falciparum came out at 6.97 µM.

Regarding `CC(C)c1cccc(CNC(=O)c2nc3ccc(F)c(OCCc4ccc(C(=O)O)cc4)c3c(=O)[nH]2)c1`, the CC50 at 72 h in series [1] was greater than 20 µM. Moreover, the IC50 in the series with Plasmodium falciparum is 1.16 µM.

Take `COc1cccc(CNC(=O)c2nc3cccc(COCc4ccc(C(=O)O)cc4)c3c(=O)[nH]2)c1`: in series [1], the half-maximal cytotoxic concentration (CC50) at 72 h is greater than 20 µM. Moreover, in the series with Plasmodium falciparum, the IC50 was 0.18 µM.

As for `CCc1cccc(CNC(=O)c2nc3ccc(COCc4ccc(C(=O)O)cc4)cc3c(=O)[nH]2)c1`, the 50% cytotoxic concentration (CC50) at 72 h in series [1] was greater than 20 µM. Besides, in the series with Plasmodium falciparum, the IC50 was 1.62 µM.

On to `CCc1cccc(CNC(=O)c2nc3cc(COCc4ccc(C(=O)O)cc4)ccc3c(=O)[nH]2)c1`, for which the CC50 at 72 h in series [1] was greater than 20 µM. Moreover, the IC50 in the series with Plasmodium falciparum is greater than 20 µM.

For `COc1cccc(CNC(=O)c2nc3ccc(F)c(OCCc4ccccc4)c3c(=O)[nH]2)c1`, the half-maximal cytotoxic concentration (CC50) at 72 h in series [1] is greater than 20 µM. The IC50 in the series with Plasmodium falciparum is greater than 20 µM.

Consider `CCc1cccc(CNC(=O)c2nc3ccc(F)c(COc4ccc(CC(=O)O)cc4)c3c(=O)[nH]2)c1`, for which the 50% cytotoxic concentration (CC50) at 72 h in series [1] is greater than 20 µM. Besides, in the series with Plasmodium falciparum, the IC50 is greater than 20 µM.

`CCc1cccc(CNC(=O)c2nc3c(F)ccc(COCc4ccc(C(=O)O)cc4)c3c(=O)[nH]2)c1`: the CC50 at 72 h in series [1] is greater than 20 µM. Besides, in the series on Plasmodium falciparum, the half-maximal inhibitory concentration (IC50) is 0.054 µM.

For `CCc1cccc(CNC(=O)c2nc3cccc(COc4ccc(CC(=O)O)cc4)c3c(=O)[nH]2)c1`, the CC50 at 72 h in series [1] is greater than 20 µM. In the series on Plasmodium falciparum, the half-inhibitory concentration (IC50) is greater than 20 µM.

On to `CCc1ccc(CNC(=O)c2nc3cccc(COCc4ccc(C(=O)O)cc4)c3c(=O)[nH]2)cc1`, for which the cytotoxic concentration (CC50) at 72 h in series [1] is greater than 20 µM. For the same molecule, the IC50 in the series with Plasmodium falciparum came out at 0.073 µM.

Take `O=C(O)c1ccc(COCc2cccc3nc(C(=O)NCc4ccccc4)[nH]c(=O)c23)cc1`: the CC50 at 72 h in series [1] was greater than 20 µM. The IC50 in the series with Plasmodium falciparum came to 0.28 µM.

As for `COc1cccc(CNC(=O)c2nc3ccc(F)c(OCCc4ccc(C(=O)O)cc4)c3c(=O)[nH]2)c1`, in series [1], the CC50 at 72 h is greater than 20 µM. Besides, the concentration for half-maximal inhibition (IC50) in the series on Plasmodium falciparum was 2.38 µM.

Consider `CCc1cccc(CNC(=O)c2nc3c(COCc4ccc(C(=O)O)cc4)cccc3c(=O)[nH]2)c1`, for which the CC50 at 72 h in series [1] was greater than 20 µM. For the same molecule, the IC50 with Plasmodium falciparum is greater than 20 µM.

As to `CCc1cccc(C(C)NC(=O)c2nc3cccc(COCc4ccc(C(=O)O)cc4)c3c(=O)[nH]2)c1` (stereo not drawn), the 50% cytotoxic concentration (CC50) at 72 h in series [1] was greater than 20 µM. In addition, in the series on Plasmodium falciparum, the concentration for half-maximal inhibition (IC50) came to 5.94 µM.

For the molecule `CCc1ccnc(CNC(=O)c2nc3cccc(COCc4ccc(C(=O)O)cc4)c3c(=O)[nH]2)c1`, the CC50 at 72 h in series [1] was greater than 20 µM. Moreover, the half-maximal inhibitory concentration (IC50) in the series on Plasmodium falciparum was determined as 0.89 µM.

Consider `CCc1cccc(CNC(=O)c2nc3c(Cl)ccc(COCc4ccc(C(=O)O)cc4)c3c(=O)[nH]2)c1`, for which the half-maximal cytotoxic concentration (CC50) at 72 h in series [1] was greater than 20 µM. In the series with Plasmodium falciparum, the IC50 amounted to 0.16 µM.

In the case of `CCc1cccc(CNC(=O)c2nc3c(OC)ccc(COCc4ccc(C(=O)O)cc4)c3c(=O)[nH]2)c1`, in series [1], the CC50 at 72 h was greater than 20 µM. Further, the half-maximal inhibitory concentration (IC50) in the series on Plasmodium falciparum is 1.89 µM.

As to `O=C(O)c1ccc(COCc2cccc3nc(C(=O)NCc4cccc(C(F)(F)F)c4)[nH]c(=O)c23)cc1`, in series [1], the CC50 at 72 h is greater than 20 µM. The 50% inhibitory concentration (IC50) in the series on Plasmodium falciparum came out at 0.41 µM. Moreover, the values for the CLH in series [2] and in series [3] were 7 uL/ml.millig and 42 uL/ml.millig, respectively.

Take `CCc1cccc(CNC(=O)c2nc3cccc(CN(C)Cc4ccc(C(=O)O)cc4)c3c(=O)[nH]2)c1`: the CC50 at 72 h in series [1] was greater than 20 µM. Besides, in the series with Plasmodium falciparum, the concentration for half-maximal inhibition (IC50) was 1.15 µM.

With `CCc1cncc(CNC(=O)c2nc3cccc(COCc4ccc(C(=O)O)cc4)c3c(=O)[nH]2)c1`, the CC50 at 72 h in series [1] was greater than 20 µM. The IC50 with Plasmodium falciparum came out at 0.55 µM. In addition, the CLH in series [2] worked out at 13 uL/ml.millig; in series [3] it was 78 uL/ml.millig. Further, in series [4], the solubility kinetic worked out at 1.6 µg/mL (≈ 3.39 µM).

For the molecule `O=C(O)c1ccc(CCOc2c(F)ccc3nc(C(=O)NCc4cccc(C5CC5)c4)[nH]c(=O)c23)cc1`, the half-maximal cytotoxic concentration (CC50) at 72 h in series [1] was greater than 20 µM. Moreover, the IC50 in the series with Plasmodium falciparum was 4.76 µM.
